{"data": "Assay results gathered from unrelated publications", "target": "Tyrosine-protein kinase ZAP-70 (ZAP70, Homo sapiens, UniProt P43403)", "Sequence (P43403 1-619, as in one of the studies)": "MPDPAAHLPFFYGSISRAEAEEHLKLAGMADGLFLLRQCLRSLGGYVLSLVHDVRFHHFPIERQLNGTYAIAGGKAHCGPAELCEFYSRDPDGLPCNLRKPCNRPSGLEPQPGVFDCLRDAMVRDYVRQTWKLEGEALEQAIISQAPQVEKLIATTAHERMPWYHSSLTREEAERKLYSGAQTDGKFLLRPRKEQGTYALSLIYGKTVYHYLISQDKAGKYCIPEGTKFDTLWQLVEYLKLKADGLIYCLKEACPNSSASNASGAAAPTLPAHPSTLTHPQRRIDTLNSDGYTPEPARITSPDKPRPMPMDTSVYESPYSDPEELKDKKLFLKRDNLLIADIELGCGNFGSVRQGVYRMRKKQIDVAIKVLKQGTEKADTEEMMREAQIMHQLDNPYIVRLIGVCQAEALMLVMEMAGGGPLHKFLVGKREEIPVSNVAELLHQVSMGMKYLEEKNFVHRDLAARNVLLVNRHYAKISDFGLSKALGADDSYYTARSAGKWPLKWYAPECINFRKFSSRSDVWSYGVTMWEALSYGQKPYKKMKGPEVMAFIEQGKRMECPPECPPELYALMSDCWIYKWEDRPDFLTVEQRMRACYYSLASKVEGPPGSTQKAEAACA"}
{"SMILES": "COc1ccc2oc(-c3ccc4nc(N)oc4c3)c/c(=N\\c3ccccc3NC(=O)CCN)c2c1", "read-out": "binding", "tested at": "1 µM", "endpoint": "remaining binding", "value": "88%"}
{"SMILES": "CC#CC(=O)N1CCC[C@H]1c1nc(-c2ccc(C(=O)Nc3ccccn3)cc2)c2c(N)nccn12", "read-out": "enzyme activity", "action": "inhibitor", "tested at": "1 µM", "endpoint": "inhibition", "value": "8%"}
{"SMILES": "CC(C)S(=O)(=O)c1ccc2nccc(Nc3ccc4sc(C5CCCC5)nc4c3)c2c1", "read-out": "enzyme activity", "action": "inhibitor", "tested at": "1 µM", "endpoint": "activity vs control", "value": "100%"}
{"SMILES": "CN1CCN(C(=O)c2ccc(NC(=O)Nc3ccc(N(C)c4ccnc(Nc5ccc(CS(C)(=O)=O)cc5)n4)cc3)cc2)CC1", "read-out": "binding", "tested at": "1 µM", "endpoint": "remaining binding", "value": "65%"}
{"SMILES": "CCCCC(=O)Nc1ccc(-c2ccc3ncn(CCC)c(=O)c3c2)cn1", "read-out": "binding", "technique": "competition with immobilised ligand", "tested at": "0.5 µM", "endpoint": "remaining binding", "value": "98%"}
{"SMILES": "Cc1ccc(NC(=O)c2ccnc(C(F)(F)F)c2)cc1-c1cc(OCCO)nc(N2CCOCC2)c1", "read-out": "binding", "tested at": "1 µM", "endpoint": "remaining binding", "value": "100%"}
{"SMILES": "C=CC(=O)N1CCC([C@@H]2CCNc3c(C(N)=O)c(-c4ccc(Oc5ccccc5)cc4)nn32)CC1", "read-out": "enzyme activity", "action": "inhibitor", "tested at": "1 µM", "endpoint": "inhibition", "value": "2%"}
{"SMILES": "C#Cc1cnc(Nc2ccnc(CO)c2)nc1Nc1ccccc1S(C)(=O)=NC#N (stereo not drawn)", "read-out": "cell-free assay", "tested at": "1 µM", "endpoint": "remaining signal", "value": "100%"}
{"SMILES": "N#Cc1ccc(NC(=O)Nc2ccccc2)cc1", "read-out": "cell-free assay", "technique": "competition with immobilised ligand", "tested at": "25 µM", "endpoint": "remaining binding", "value": "91%"}
